Here are results for 5 compounds from ChEMBL document CHEMBL2040770, “Finger loop inhibitors of the HCV NS5b polymerase. Part II. Optimization of tetracyclic indole-based macrocycle leading to the discovery of TMC647055” (Bioorg Med Chem Lett, 2012).

pEC50: −log10 of the molar value. Where only a bound is given, the exact number is not on record here.

Tested on in the first data set: not listed separately
Briefly: Drug uptake in Sprague-Dawley rat liver at 10 mg/kg, po measured after 7 hrs. Format: ADME, organism-based. Set-up: dose 10 mg/kg, route oral. Particulars: read-out: Drug uptake. Summed up:
(§1)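 Male Sprague–Dawley rats (n = 3) received a single oral dose of 10 mg/kg in PEG400/2% vitamin E-TPGS. Liver concentration was measured 7 h post-dosing, and the liver/plasma concentration ratio was taken at that same 7 h time point.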
Regarding `COc1ccc2c(c1)C[C@@H]1Cn3c-2c(C2CCCCC2)c2ccc(cc23)C(=O)NS(=O)(=O)N(C)CCOCCN(C)C1=O`, the concentration at 7 h was found to be 898 ng/mL.

For `COc1ccc2c(c1)C=C1Cn3c-2c(C2CCCCC2)c2ccc(cc23)C(=O)NS(=O)(=O)N(C)CCN2CCN(CC2)C1=O`, the concentration at 7 h was determined as 299 ng/mL.

Consider `CN1CCOCCN(C)S(=O)(=O)NC(=O)c2ccc3c(C4CCCCC4)c4n(c3c2)CC(=Cc2cc(F)ccc2-4)C1=O`, for which the concentration at 7 h was determined as 6560 ng/mL.

Tested on in another data set: not listed separately
Briefly: Metabolic stability in human liver microsomes assessed as compound metabolized at 5 uM after 15 mins. In kind it is ADME, Microsome. Particulars: read-out: Drug metabolism. Summed up:
(§2)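 Rat or human liver microsomes incubated with compound at 5 µM for 15 min. Stability is given as % of compound metabolized.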
Turning to `COc1ccc2c(c1)C=C1Cn3c-2c(C2CCCCC2)c2ccc(cc23)C(=O)NS(=O)(=O)NCCN(C)CCNC1=O`, the metabolised at 0.25 h, 5 µM was determined as 7%.

For `COc1ccc2c(c1)C=C1Cn3c-2c(C2CCCCC2)c2ccc(cc23)C(=O)NS(=O)(=O)N(C)CCCCNC1=O`, the metabolised at 0.25 h, 5 µM worked out at 20%.

Take `COc1ccc2c(c1)C[C@@H]1Cn3c-2c(C2CCCCC2)c2ccc(cc23)C(=O)NS(=O)(=O)N(C)CCOCCN(C)C1=O`: the metabolised at 0.25 h, 5 µM worked out at 63%.

As to `COc1ccc2c(c1)C=C1Cn3c-2c(C2CCCCC2)c2ccc(cc23)C(=O)NS(=O)(=O)N(C)CCN2CCN(CC2)C1=O`, the metabolised at 0.25 h, 5 µM was 26%.

For `CN1CCOCCN(C)S(=O)(=O)NC(=O)c2ccc3c(C4CCCCC4)c4n(c3c2)CC(=Cc2cc(F)ccc2-4)C1=O`, the metabolised at 0.25 h, 5 µM stood at 38%.

Tested on in a further data set: not listed separately
Briefly: Ratio of drug uptake in Sprague-Dawley rat liver to plasma at 10 mg/kg, po measured after 7 hrs. Format: ADME, organism-based. Further details: dose 10 mg/kg, route oral.
Conditions: not given
Summed up:
as §1
For orientation: Kp means the ratio of the level in a tissue or fluid to that in plasma or blood. Consider `COc1ccc2c(c1)C[C@@H]1Cn3c-2c(C2CCCCC2)c2ccc(cc23)C(=O)NS(=O)(=O)N(C)CCOCCN(C)C1=O`, for which the Kp at 7 h is 22.

As for `COc1ccc2c(c1)C=C1Cn3c-2c(C2CCCCC2)c2ccc(cc23)C(=O)NS(=O)(=O)N(C)CCN2CCN(CC2)C1=O`, the partition ratio (Kp) at 7 h turned out to be 108.

Turning to `CN1CCOCCN(C)S(=O)(=O)NC(=O)c2ccc3c(C4CCCCC4)c4n(c3c2)CC(=Cc2cc(F)ccc2-4)C1=O`, the Kp at 7 h amounted to 62.

Tested on in a further data set: not listed separately
Put plainly: Clearance in Sprague-Dawley rat at 2 mg/kg, iv and 10 mg/kg, po. Format: ADME, organism-based. To be noted: in vivo. Summed up: (§3)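 Male Sprague–Dawley rats (n = 3) given a single iv dose of 2 mg/kg in PEG400/saline 70:30 and a single oral dose of 10 mg/kg in PEG400/2% vitamin E-TPGS. Plasma kinetics were followed to give plasma clearance, Cmax and oral bioavailability.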
`COc1ccc2c(c1)C[C@@H]1Cn3c-2c(C2CCCCC2)c2ccc(cc23)C(=O)NS(=O)(=O)N(C)CCOCCN(C)C1=O`: the clearance was 53.3 mL/min/kg.

Compound `COc1ccc2c(c1)C=C1Cn3c-2c(C2CCCCC2)c2ccc(cc23)C(=O)NS(=O)(=O)N(C)CCN2CCN(CC2)C1=O` had a clearance of 157 mL/min/kg.

In turn, `CN1CCOCCN(C)S(=O)(=O)NC(=O)c2ccc3c(C4CCCCC4)c4n(c3c2)CC(=Cc2cc(F)ccc2-4)C1=O` had a clearance of 61.7 mL/min/kg.

Tested on in a further data set: not listed separately
Put plainly: Selectivity index, ratio of CC50 for human Huh7 cells to EC50 for Hepatitic C virus genotype 1b clone ET. To be noted: read-out: Ratio CC50/EC50. In kind it is toxicity, cell-based, Huh-7. Summed up: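 Selectivity index computed in Huh-7 cells as CC50/EC50.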
Consider `COc1ccc2c(c1)C=C1Cn3c-2c(C2CCCCC2)c2ccc(cc23)C(=O)NS(=O)(=O)NCCN(C)CCNC1=O`, for which the selectivity ratio was more than 68.

On to `COc1ccc2c(c1)C=C1Cn3c-2c(C2CCCCC2)c2ccc(cc23)C(=O)NS(=O)(=O)N(C)CCCCNC1=O`, for which the selectivity ratio was more than 40.

For `COc1ccc2c(c1)C=C1Cn3c-2c(C2CCCCC2)c2ccc(cc23)C(=O)NS(=O)(=O)N(C)CCN2CCN(CC2)C1=O`, the selectivity ratio is more than 170.

For `CN1CCOCCN(C)S(=O)(=O)NC(=O)c2ccc3c(C4CCCCC4)c4n(c3c2)CC(=Cc2cc(F)ccc2-4)C1=O`, the selectivity ratio was more than 250.

Tested on in a further data set: not listed separately
Briefly: Cmax in Sprague-Dawley rat at 10 mg/kg, po. In kind it is ADME, organism-based. Set-up: dose 10 mg/kg, route oral. Particulars: in vivo. Summed up:
as §3
In general, Cmax refers to the maximum level reached in the sampled fluid or tissue. Compound `COc1ccc2c(c1)C=C1Cn3c-2c(C2CCCCC2)c2ccc(cc23)C(=O)NS(=O)(=O)N(C)CCN2CCN(CC2)C1=O` gave a Cmax of 6 ng/mL.

In turn, `CN1CCOCCN(C)S(=O)(=O)NC(=O)c2ccc3c(C4CCCCC4)c4n(c3c2)CC(=Cc2cc(F)ccc2-4)C1=O` had a peak concentration (Cmax) of 272 ng/mL.

A further data set concerns Hepatitis C virus. Briefly: Antiviral activity against Hepatitic C virus genotype 1b clone ET infected in human Huh7 replicon cells after 72 hrs by luciferase reporter gene assay. Format: functional, organism-based, Hepacivirus hominis. To be noted: Huh-7, 72 h. For orientation: A replicon is a self-replicating genome or part of one, used to study replication in cells.
A word on the pEC50: it is the EC50 on a negative log10 scale, so that one unit is a factor of ten. A high value points to a low EC50. Take `COc1ccc2c(c1)C=C1Cn3c-2c(C2CCCCC2)c2ccc(cc23)C(=O)NS(=O)(=O)NCCN(C)CCNC1=O`: the pEC50 is 6.33.

`COc1ccc2c(c1)C=C1Cn3c-2c(C2CCCCC2)c2ccc(cc23)C(=O)NS(=O)(=O)N(C)CCCCNC1=O` showed a negative logarithm of the EC50 (pEC50) of 6.04.

The compound `COc1ccc2c(c1)C=C1Cn3c-2c(C2CCCCC2)c2ccc(cc23)C(=O)NS(=O)(=O)N(C)CCN2CCN(CC2)C1=O` gave a pEC50 of 6.74.

In turn, `CN1CCOCCN(C)S(=O)(=O)NC(=O)c2ccc3c(C4CCCCC4)c4n(c3c2)CC(=Cc2cc(F)ccc2-4)C1=O` showed a pEC50 of 7.14. Compared with the last compound, the pEC50 is 0.40 log units higher.

Tested on in another data set: not listed separately
Briefly: Metabolic stability in rat liver microsomes assessed as compound metabolized at 5 uM after 15 mins. Format: ADME, Microsome. Particulars: read-out: Drug metabolism. Summed up:
as §2
(In general: Liver microsomes are a subcellular fraction often used to study metabolism.)
For the compound `COc1ccc2c(c1)C=C1Cn3c-2c(C2CCCCC2)c2ccc(cc23)C(=O)NS(=O)(=O)NCCN(C)CCNC1=O`, the metabolised at 0.25 h, 5 µM came to 23%.

In the case of `COc1ccc2c(c1)C=C1Cn3c-2c(C2CCCCC2)c2ccc(cc23)C(=O)NS(=O)(=O)N(C)CCCCNC1=O`, the metabolised at 0.25 h, 5 µM was 13%.

Turning to `COc1ccc2c(c1)C[C@@H]1Cn3c-2c(C2CCCCC2)c2ccc(cc23)C(=O)NS(=O)(=O)N(C)CCOCCN(C)C1=O`, the metabolised at 0.25 h, 5 µM was 42%.

Take `COc1ccc2c(c1)C=C1Cn3c-2c(C2CCCCC2)c2ccc(cc23)C(=O)NS(=O)(=O)N(C)CCN2CCN(CC2)C1=O`: the metabolised at 0.25 h, 5 µM stood at 17%.

Turning to `CN1CCOCCN(C)S(=O)(=O)NC(=O)c2ccc3c(C4CCCCC4)c4n(c3c2)CC(=Cc2cc(F)ccc2-4)C1=O`, the metabolised at 0.25 h, 5 µM worked out at 37%.

Tested on in the next data set: not listed separately
Put plainly: Oral bioavailability in Sprague-Dawley rat at 10 mg/kg. Particulars: in vivo. Format: ADME, organism-based. Summed up:
as §3
By bioavailability is commonly meant dose-corrected exposure relative to a reference, in per cent. High values mean much systemic uptake, low ones little systemic uptake. Take `COc1ccc2c(c1)C[C@@H]1Cn3c-2c(C2CCCCC2)c2ccc(cc23)C(=O)NS(=O)(=O)N(C)CCOCCN(C)C1=O`: the bioavailability was found to be 15%.

Consider `COc1ccc2c(c1)C=C1Cn3c-2c(C2CCCCC2)c2ccc(cc23)C(=O)NS(=O)(=O)N(C)CCN2CCN(CC2)C1=O`, for which the bioavailability was 3%.

For `CN1CCOCCN(C)S(=O)(=O)NC(=O)c2ccc3c(C4CCCCC4)c4n(c3c2)CC(=Cc2cc(F)ccc2-4)C1=O`, the bioavailability was 52%.
